Experiment: Toxicity liver stage against HepG2, at 10uM
Assay type: cell-based
Set-up: test concentration 10 uM, cell line HepG2-A16-CD81EGFP
Settings: human, HepG2-A16-CD81EGFP cells; read-out: INHIBITION
Procedure, shortened: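 Uninfected HepG2-A16-CD81EGFP cells, 3 × 10^3 per well, 1536-well, plated on prespotted compound at 10 μM final, parasite-free screening media added to match infected plates; puromycin 10 μM positive, DMSO 0.5% negative; run in parallel with 48 h PbLuc assay at 37 °C, 5% CO2; viability by CellTiter-Glo luminescence, normalized to controls.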

SMILES | cytotoxicity at 10 µM
O=C(CN1C[C@@H]2CC[C@H]1CN(Cc1ccccn1)C2)NCc1cccs1 | -24.2%
O=C1COc2cc(S(=O)(=O)NCCC3=CCCCC3)c(Cl)cc2N1 | 18.6%
CNC(=O)c1ccc(CN(C)C(=O)Nc2nnc(C(C)C)s2)cc1 | -14%
O=C(c1ccc[nH]1)N1CCc2nnc(Cn3cccc3)n2CC1 | 3.46%
Cn1c(=O)oc2ccc(NC(=O)N3CCc4ccccc4C3)cc21 | -5.66%
CC1=Nc2c(c(=O)[nH]n2C(C)C)C(c2ccc(F)c(F)c2)S1 (stereo unspecified) | -5%
CCc1nc(CNC2CCN(c3ccc(OC)cc3)CC2)cs1 | -12.8%
COc1cc(C)ccc1OCC(=O)NS(=O)(=O)c1cc(F)ccc1F | 2.15%
CN1CC2(CCNCC2)CC1C(=O)NCCCNc1cccnc1 (stereo unspecified) | 6.24%
CCc1ccc(CN2CCC(CNC(=O)c3ccc(C)nc3)C2)nc1 (stereo unspecified) | 7.78%
c1ccc(-c2nc(CN3CCCC(Cn4cncn4)C3)no2)cc1 (stereo unspecified) | 3.71%
COc1ccc(CNC(=O)NCc2ccc(C)cc2)cn1 | -5.63%
CN(CC1CCC1)C(=O)c1ccc(-c2nc(C3CC3)n[nH]2)cc1 | -3.26%
CC(=O)N1CCc2c(nc(N(C)C)nc2N(C)CCCC2CCCO2)C1 (stereo unspecified) | 7.92%
CCCN(CC1CC1)C(=O)Nc1ccc(N2CCSCC2)cc1C | 3.05%
Cc1cc(NC(=O)C(C)N2CCN(c3ccccc3F)CC2)no1 (stereo unspecified) | 2.83%
Cc1ccccc1C(CC(=O)N1CCc2sccc2C1)NC(N)=O (stereo unspecified) | 0.0773%
O=S(=O)(c1ccc(Cl)s1)N1CCN(Cc2nc(-c3ccco3)cs2)CC1 | 47.6%
CCn1cc(CN2CCCN(C(=O)c3ccccc3OC)CC2)cn1 | -11.4%
COCCN(C)C(C)c1cccc(S(N)(=O)=O)c1 (stereo unspecified) | -28%
O=C(O)c1ccc(CCNC(=O)C2(O)Cc3ccccc3C2)cc1 | 3.69%
Cc1cnn(CCC(=O)N2CCCC(c3ccn[nH]3)C2)c1 (stereo unspecified) | -8.25%
O=C(c1cccnc1-n1cncn1)N1CCc2ccccc2C1 | -13.9%

SMILES | cytotoxicity at 10 µM
CC(C)C(C)(C#N)NC(=O)CN1CCCN(Cc2ccccc2F)CC1 (stereo unspecified) | -5.84%
CCOc1ccccc1C1CCCN1 (stereo unspecified) | -14.1%
COc1ccc(Cl)cc1CN1CC(n2cccn2)C1 | -1.73%
CCn1cncc1CNc1ccc(-c2nc(CC(C)C)no2)cn1 | -9.07%
CCCc1noc(C(C)N2CCN(c3ccc(C#N)cn3)CC2)n1 (stereo unspecified) | -0.487%
CCN1CCCC(CN2CCn3nc(CNC(=O)N(C)C)cc3C2)C1 (stereo unspecified) | -2.96%
CN(C)CCCN(C)c1nccc(N2CCN[C@H]3CS(=O)(=O)C[C@H]32)n1 | -0.0813%
Cc1ncccc1C(=O)Nc1ccc2ccn(CCN(C)C)c2c1 | 4.08%
O=S1(=O)CCC(c2nc(-c3cccc(Br)c3)no2)C1 (stereo unspecified) | 7.51%
CC(=O)N1CCC2(CCCN(S(=O)(=O)c3ccccc3)C2)C1 (stereo unspecified) | 0.169%
Cc1c[nH]c(C(=O)N2CCCC2c2ccc(C(=O)N3CCSCC3)s2)n1 (stereo unspecified) | 2.73%
Cn1ncc2c1C(COCC1CC1)CN(Cc1ccco1)C2 (stereo unspecified) | -78.6%
COC(C)C(=O)NS(=O)(=O)c1ccc(F)c(C(F)(F)F)c1 (stereo unspecified) | -4.04%
O=C(Cn1cc(C2CC2)nn1)NC(c1cc(F)ccc1F)C1CC1 (stereo unspecified) | -12.6%
CC(C)N1CCO[C@H]2CN(C(=O)Cc3cccs3)C[C@H]21 | 7.07%
c1cc(-c2n[nH]cc2-c2ccnc(N3CCCCCC3)n2)ccn1 | -0.252%
CC(=O)N1CCN(C(=O)C2CCN(c3cccnn3)C2)CC1 (stereo unspecified) | -17.6%
COc1ccncc1NCc1cscn1 | 6.44%
O=C(c1cn2ccsc2n1)N1CCN(CC2CC2)[C@@H]2CS(=O)(=O)C[C@@H]21 | -2.82%
CCCc1ccc(CN2CCC3(CCC(=O)N(CCCOC)C3)CC2)o1 | -1.53%
CCN(CC)c1ncc2c(O)nc(C3CCNCC3)cc2n1 | 14.7%
CCn1ccnc1CN1CCN(C(C)C(=O)NCC(F)(F)F)CC1 (stereo unspecified) | 9.73%
Cn1ccnc1CN1CCC(Cn2cc(-c3ccccc3)nn2)CC1 | 0.959%

SMILES | cytotoxicity at 10 µM
CCc1cc(N(C)Cc2nonc2C)nc(N(C)C)n1 | -6.32%
CNC(=O)NC(=O)CN1CCC(c2c[nH]c3ccc(OC)cc23)CC1 | 21.4%
c1ccc2nc(N3CCCC3c3nnc4n3CCCCC4)cnc2c1 (stereo unspecified) | -1.63%
COCCN1CCC(CNC(=O)C2(c3ccccc3)CCOCC2)C1 (stereo unspecified) | -5.87%
CC(C)(C)OC(=O)N1CCCC[C@H]1C(=O)NCc1nccs1 | -9.39%
Cc1oncc1C(=O)NCc1cc(=O)n2c(n1)CN(C(C)C)CCC2 | 2.45%
Cc1cccc(CN2CC[C@H]3[C@H]2CCN3Cc2cnn(C)c2)n1 | 8.67%
CCC(=O)N1CCCc2c(cnn2C)C1 | 3.12%
Cc1ccc(C(=O)O)c(N2Cc3cnc(C(C)(C)C)nc3C2)n1 | 5.67%
O=C(c1cn(-c2ccc(C(F)(F)F)cn2)nn1)N1CCCCCC1 | -57.4%
Cc1ccc(Oc2ncccc2CNC2CCOCC2)cn1 | -3.73%
Cc1nc(N(C)C)ncc1C(=O)N[C@@H]1CCc2ccccc21 | 5.77%
O=C(c1ccc(=O)[nH]n1)N1CC(c2nc(Cc3ccccc3)no2)C1 | -19.3%
CCS(=O)(=O)N(C)CCCNC(=O)c1cc(Cl)cc2cccnc12 | 15%
Cc1nc(CCCNC(=O)c2c(F)cc(F)cc2F)n[nH]1 | -4.31%
CN(Cc1cn2ccccc2n1)C1CCCN(c2cccnn2)C1 (stereo unspecified) | -9.78%
COc1cccc2c1OCC(NC(=O)NCCc1ccccn1)C2 (stereo unspecified) | 5.69%
Cc1n[nH]c(CN2CCN(Cc3ccccc3)[C@@H]3CS(=O)(=O)C[C@@H]32)n1 | -7.42%
O=S(=O)(c1cc(F)ccc1F)n1cc(Cl)cn1 | 4.52%
Cc1cnc(N2C[C@@H]3[C@@H](C2)OCC(=O)N3C)nc1 | -3.4%
CC(C)c1nccn1-c1cncc(C2CCCN(C3CCCCC3)C2)n1 (stereo unspecified) | -9.97%
Cc1ccc(-n2ncc3c2CCCC3N)cc1C (stereo unspecified) | -1.97%
CC(C)c1nc(C2CCCN(C(=O)c3ccc4nncn4c3)C2)no1 (stereo unspecified) | -4.38%

SMILES | cytotoxicity at 10 µM
COc1cc2c(cc1CNC(=O)Cc1cc(C)[nH]n1)OC(C)C2 (stereo unspecified) | -13.8%
COc1ccccc1-c1ccc(NCc2cn3c(n2)SCC3)nn1 | 8.62%
Cn1cc(-c2ccnc(NCC3CCN(Cc4ccccc4)C3)n2)cn1 (stereo unspecified) | -130%
CCc1nc(C2CCCN2C(=O)c2cc(Cl)c[nH]2)no1 (stereo unspecified) | -12.2%
Cc1nc(-c2cnn(C)c2)nc2c1CN(C(=O)c1cccnc1)CC2 | 2.68%
Cc1cc(-c2cnc(NC3CCCCC3)nc2-c2ccco2)on1 | -16.4%
CCc1nc2c(c(N3CCOCC3)n1)CCN(C(=O)c1ccon1)CC2 | 10.6%
CC1CCN(C(=O)CSCCN2CCOCC2)CC1 | 1.89%
CN(Cc1ccc(F)cc1)C(=O)Nc1cccnc1N1CCCC1 | -4.26%
CC(C)(C)CC(NC(=O)N1CCC(C(N)=O)CC1)C(F)(F)F (stereo unspecified) | -1.14%
CNC(=O)CN1CCOCC2(CN(CCC(F)(F)F)CCO2)C1 (stereo unspecified) | 3.59%
Cc1ccc(NC2CCN(C(=O)c3c(C)nn(C)c3Cl)CC2)nn1 | -11.6%
OCC(CO)Nc1cccc(C(F)(F)F)n1 | 0.409%
O=C(c1cccnc1)N(CCO)Cc1cc(Br)ccc1F | 12.7%
COCC(=O)NS(=O)(=O)c1ccc(F)c(F)c1 | -6.49%
Cc1ccc(S(=O)(=O)NC(=O)c2c(C)noc2C(C)C)cc1C | -9.11%
COc1c(CNCc2ccc3c(c2)OCO3)c(C(C)C)nn1C | 0.745%
CSc1ncc(C(=O)N2C[C@@H]3CC[C@H]2CN(c2ncccn2)C3)cn1 | 1.26%
Cn1cc(C2CC(=O)NC23CCN(C(=O)c2ccc[nH]2)CC3)cn1 (stereo unspecified) | 8.94%
COc1ccc(OCCNC(=O)c2ccc3c(=O)[nH][nH]c(=O)c3c2)cc1 | -4.83%
O=C(COc1ccccc1)NS(=O)(=O)Cc1ccccc1 | -12.3%
Cn1nc2c(cc1=O)CN(CC(=O)NC1CCCCNC1=O)CC2 (stereo unspecified) | 1.9%
FC(F)(F)C1CN(Cc2cccc(OCc3ccccn3)c2)CCO1 (stereo unspecified) | 1.48%

SMILES | cytotoxicity at 10 µM
CC(C)Nc1nc(O)cc(C2CC(=O)N(C3CCCCC3)C2)n1 (stereo unspecified) | 4.5%
NC(c1ccc(F)cc1)c1cccs1 (stereo unspecified) | 15.6%
O=C(C1CCOC1)N1CCN(CCn2cccn2)c2ncccc2C1 (stereo unspecified) | -104%
CCn1cc(CN2CCC3(CC2)c2ccccc2CC3O)cn1 (stereo unspecified) | 5.54%
Cc1ccc(NS(=O)(=O)c2cnn(-c3ccccc3)c2)c(C(=O)O)c1 | -3.11%
Cc1cc(C)nc(NC2CCc3nc(C)nn3C2)n1 (stereo unspecified) | 14.3%
CCC(=O)N1CCC2(CC1)C(=O)N(C)CCN2Cc1csc(C)n1 | 5.59%
O=C1CC(N(C(=O)CCc2cc(F)ccc2F)C2CC2)C(=O)N1 (stereo unspecified) | 3.62%
CN1CCCC1c1ccnc(-c2ccccn2)n1 (stereo unspecified) | -5.26%
O=C(NCc1cccs1)[C@@H]1CC[C@@H]2[C@@H](CCN2CC2CCC2)O1 | -10.2%
CCOC(=O)c1cnn(-c2cc(Oc3cccc(C)c3)ncn2)c1N | 16.9%
Cn1ccnc1SC1CCc2ccccc2NC1=O (stereo unspecified) | -8.75%
Cc1nc2c(c(C)c1CC(=O)NCc1cccc(C#N)c1)c(=O)[nH]n2C | -0.722%
N#CC1(NC(=O)CN2CCc3c(ncn3C3CC3)C2)CCCC1 | 12.1%
CC[C@H](CO)NC(=O)c1coc(COc2ccccc2F)n1 | 5.21%
CCOc1ccc(C(=O)Nc2c(C)nc3scc(C)n3c2=O)cc1 | -5.58%
O=C(CN1CCCC(c2ncc[nH]2)C1)NCCCN1CCCCCC1=O (stereo unspecified) | 6.66%
Cc1cccc(NC(=O)C2CC(=O)n3cnnc3S2)c1 (stereo unspecified) | 2.37%
Cn1nc(CNC(=O)C2CCCCC2)cc1C1CC1 | -4.56%

Reference: ChEMBL document CHEMBL4513216, “Probing the Open Global Health Chemical Diversity Library for Multistage-Active Starting Points for Next-Generation Antimalarials” (ACS Infect Dis, 2020)
